ABHD5-PLIN5 inh = blocks binding of human ABHD5 to perilipin-5. Q00G26+Q8WTS1. Split G. princeps luciferase complementation, luminescence, 4 h. inhibition, % at 4 µM. 360,000 tested, 0.78% active. AID 602281;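 active = inhibition above the mean inhibition across every tested compound plus 3 SD, cut at about 22% in these data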;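 note: 0% = DMSO only wells and the 100% control is not disclosed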
XBP1 UPR activ = adaptive UPR (XBP1) activation | CHO-XBP1 luciferase reporter, IRE1-XBP1 UPR activation, luminescence; percent of tunicamycin response, DMSO as zero | 330,000 tested, 0.33% active | activation, % at 20 µM;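 active = versus positive control, 20 µM dose yields 30% or more activation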;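 note: 100% = tunicamycin at 10 µg/mL and 0% = DMSO only wells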
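Material: IRE1-XBP1 luciferase reporter CHO line / Quantity: one thousand reporter cells per well / Buffer or medium: F12 with 10% serum / Compound: 20 µM single concentration, DMSO 1% / Times: 6 h treatment, 37 °C / Detection: Steady-Glo luciferase glow luminescence, 10 min after reagent addition / Benchmarks: tunicamycin high, DMSO low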
UPR CHOP act = activators of apoptotic arm of unfolded protein response (CHOP) | 330,000 tested, 0.34% active | CHO-CHOP luciferase reporter, UPR activation, luminescence; percent of tunicamycin response over DMSO baseline | AID 449763 | activation, % at 10 µM;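 active = at 10 µM dose, activation of 40% or more, normalized to positive control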;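 note: 100% = tunicamycin at 10 µg/mL and 0% = DMSO alone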
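Evaluation: % reporter activation, DMSO baseline versus tunicamycin full activation; System: CHO-CHOP luciferase reporter cell line; Input: 500 cells/well; Incubation: 6 h compound treatment, 37 °C; Measured by: Steady-Glo luciferase luminescence; Dosing: one dose, 10 µM in 0.5% DMSO; Buffer or medium: F12 medium, 10% FBS; Benchmarks: positive tunicamycin 10 µg/mL, negative DMSO alone.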
Mdm2 MdmX PPI = human Mdm2/MdmX binding inhibition; 330,000 tested, 3% active; SaOS-2 split-luciferase Mdm2/MdmX complementation, luminescence; inhibition, % at 8 µM; O15151+Q00987; AID 485346;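 active = inhibition of at least 50% at 8 µM in the primary screen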
Target sequence (O15151 whole entry, looked up): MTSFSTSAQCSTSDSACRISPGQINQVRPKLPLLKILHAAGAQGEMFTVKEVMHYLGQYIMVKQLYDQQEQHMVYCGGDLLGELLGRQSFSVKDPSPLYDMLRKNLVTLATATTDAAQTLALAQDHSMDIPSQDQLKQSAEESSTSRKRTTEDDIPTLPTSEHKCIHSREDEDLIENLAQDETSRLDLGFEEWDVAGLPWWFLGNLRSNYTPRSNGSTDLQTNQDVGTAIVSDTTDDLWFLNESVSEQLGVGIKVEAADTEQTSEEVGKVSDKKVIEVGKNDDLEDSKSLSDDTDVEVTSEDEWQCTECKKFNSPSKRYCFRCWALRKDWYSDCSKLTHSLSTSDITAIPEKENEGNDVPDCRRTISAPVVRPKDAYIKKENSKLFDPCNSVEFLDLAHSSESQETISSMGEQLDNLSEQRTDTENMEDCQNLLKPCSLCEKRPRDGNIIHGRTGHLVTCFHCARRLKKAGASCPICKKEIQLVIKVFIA
Target sequence (Q00987 whole entry, looked up): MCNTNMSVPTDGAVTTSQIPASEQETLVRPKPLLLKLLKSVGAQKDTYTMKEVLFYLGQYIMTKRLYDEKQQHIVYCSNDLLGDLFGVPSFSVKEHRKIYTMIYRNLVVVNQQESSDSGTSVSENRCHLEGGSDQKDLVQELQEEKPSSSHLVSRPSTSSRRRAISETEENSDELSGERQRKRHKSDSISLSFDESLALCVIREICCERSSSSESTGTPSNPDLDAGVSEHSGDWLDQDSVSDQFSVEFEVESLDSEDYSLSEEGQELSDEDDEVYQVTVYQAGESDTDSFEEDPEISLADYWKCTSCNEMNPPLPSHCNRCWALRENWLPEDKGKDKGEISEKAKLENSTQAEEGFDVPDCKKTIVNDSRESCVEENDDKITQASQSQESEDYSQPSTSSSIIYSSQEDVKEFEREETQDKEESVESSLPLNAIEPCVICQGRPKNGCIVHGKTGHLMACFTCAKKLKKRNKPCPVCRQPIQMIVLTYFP
Granule exo inh = blocks lytic granule exocytosis. 360,000 tested, 0.66% active. AID 651702. inhibition, % at 10 µM. TALL-104 LAMP-1 surface exposure, flow cytometry; cells stimulated with thapsigargin and PMA;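 active = inhibition above about 55%, limit read from the data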
UPR CHOP confirm = apoptotic UPR (CHOP) activation, confirmed | shares compounds with UPR CHOP act | CHO-CHOP cells, CHOP-luciferase reporter luminescence; percent of tunicamycin response, DMSO as zero | activation, % at 10 µM | 1,000 tested, 64% active | AID 463112; in the data active = activation above about 33%;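 note: 0% = DMSO wells and 100% = tunicamycin 10 µg/mL wells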
UPR XBP1 confirm = confirmation of adaptive unfolded protein response (XBP1) activators; shares compounds with XBP1 UPR activ; CHO-XBP1 IRE1-XBP1 luciferase reporter, luminescence; activation, % at 20 µM; 1,000 tested, 63% active; AID 485299;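 active = reporter signal at least 30% of the positive control's activation in two or more of four replicate wells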;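 note: plate controls were DMSO negative control for no effect and tunicamycin 10 µg/mL positive control for full effect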
Mdm2-MdmX conf = human Mdm2/MdmX binding inhibition, confirmed. shares compounds with Mdm2 MdmX PPI. luminescent assay. inhibition, % at 8 µM. 10,000 tested, 55% active. AID 489028; in the data active = inhibition above about 40%
Full FLuc ctr = inhibits full-length luciferase, flagging false Mdm2/MdmX hits | shares compounds with Mdm2 MdmX PPI | SaOS-2 full-length luciferase counterscreen, luminescence | inhibition, % at 8 µM | 6,200 tested, 77% active | AID 504607;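 active = mean inhibition at 8 µM reaching about 37%, which flags the compound as non-specific, limit read from the data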;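 note: p53-null SaOS-2 cells with luciferase driven by a doxycycline-inducible promoter; compound on cells about two nights before reading with doxycycline added after day one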
ABHD5-PLIN5 conf = confirmation of human ABHD5-PLIN5 interaction inhibitors; shares compounds with ABHD5-PLIN5 inh; biochemical ABHD5-PLIN5 interaction, luminescence; inhibition, % at 4 µM; 2,200 tested, 67% active; in the data active = inhibition above about 23%;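 note: 0% = DMSO vehicle wells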
HNF4 split-luc = counter-screen for ABHD5-PLIN5 inhibitors: HNF4 split-luciferase. shares compounds with ABHD5-PLIN5 inh. HNF4 dimerization, luminescence, biochemical. inhibition, % at 4 µM. 2,200 tested, 77% active;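 active = mean inhibition across replicate wells exceeding the computed hit threshold, cut at about 13% in these data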;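 note: light from luciferase halves that rejoin when HNF4 fusion proteins dimerize; 0% = DMSO only wells and the 100% control is not given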
Granule exo CP1 = blocks lytic granule exocytosis; AID 651954; TALL-104 cells, LAMP-1 externalization, flow cytometry; stimulated with PMA plus thapsigargin; 1,500 tested, 11% active; inhibition, % at 10 µM; shares compounds with Granule exo inh; in the data active = inhibition above about 60%;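 note: 0% = stimulated vehicle wells and 100% = unstimulated wells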
* = called active by the depositor; · = not tested or not shown. Shown are actives, neighbours in structure and some others; about 4% of the full set was active somewhere.

SMILES | ABHD5-PLIN5 inh | XBP1 UPR activ | UPR CHOP act | Mdm2 MdmX PPI | Granule exo inh | UPR CHOP confirm | ABHD5-PLIN5 conf | HNF4 split-luc | others
O=C(O)c1ccc(Nc2ccc(Cl)c(Cl)c2)c([N+](=O)[O-])c1 | -10 | 0 | 2 | 8 | 20 | · | · | ·
O=C(Cn1cc(/C=C\[N+](=O)[O-])c2ccccc21)Nc1ccccc1 | 27* | 11 | 61* | 31 | 0 | 115* | 96* | 83*
O=C(Nc1ccc(NC(=O)c2sc3ccccc3c2Cl)cc1Cl)c1ccco1 | -3 | 342* | 63* | 89* | 1 | 34* | · | · | UPR XBP1 confirm=142*;Mdm2-MdmX conf=23
Cc1ccc(C)c(N2CCN(C(=O)c3csc4ccccc34)CC2)c1 | -2 | 1 | 0 | -8 | -3 | · | · | ·
COc1ccc(/C=C/C(=O)NCc2cccnc2)cc1 | -3 | -1 | 2 | 4 | -2 | · | · | ·
CCOC(=O)CS(=O)(=O)c1ccccc1 | 1 | -2 | 2 | 9 | -1 | · | · | ·
CCC1Nc2ncnc(N3CCc4ccccc4C3)c2N(Cc2ccc(Cl)cc2)C1=O (centres undefined) | 1 | 3 | -1 | 35 | 30 | · | · | ·
CC[C@@H](C)[C@H](NC(=O)OC(C)(C)C)c1nnc(S(=O)(=O)Cc2cc(C)ccc2C)o1 | 61* | -16 | 225* | 82* | 2 | 100* | 72* | 102* | Mdm2-MdmX conf=66*;Full FLuc ctr=3
CC(=NNc1nc2ccccc2o1)c1ncccn1 | 3 | · | · | · | -2 | · | · | ·
CCOC(=O)/C(=C\c1cccc(O)c1)c1nc2sc(C)c(C)c2c(=O)[nH]1 | 53* | -2 | 47* | 82* | 14 | 163* | 85* | 80* | Mdm2-MdmX conf=35;Full FLuc ctr=27
COC(=O)c1ccc2[nH]c(C3(O)CCCCC3)c(C)c2c1 | -10 | 3 | 3 | -69 | 17 | · | · | ·
O=C(Nc1ccc2c(c1)C(=O)OC2)c1ccc(F)cc1F | -3 | 3 | 0 | -19 | -3 | · | · | ·
COc1ccc(-c2cc(C(F)(F)F)nc(S(C)(=O)=O)n2)cc1 | 48* | 2 | 43* | 101* | 40 | 9 | 67* | 91* | Mdm2-MdmX conf=80*;Full FLuc ctr=53*
O=C(c1ccc(Br)cc1)C(CN1CCOCC1)c1ccccc1 (centres undefined) | 29* | 0 | 105* | 91* | 67* | 137* | 52* | 94* | Mdm2-MdmX conf=56*;Full FLuc ctr=25;Granule exo CP1=-10
COc1ccc(C)cc1NC(=O)c1ccc(S(=O)(=O)N2CCOCC2)cc1 | 2 | 2 | -1 | 24 | -6 | · | · | ·
O=[N+]([O-])c1cc(-c2ncccn2)c([N+](=O)[O-])s1 | 20 | -5 | 73* | 93* | 78* | 164* | · | · | Mdm2-MdmX conf=42*;Full FLuc ctr=12
O=S(=O)(c1cccc(-c2nnco2)c1)N1CCCC1 | 2 | -1 | -1 | -17 | -4 | · | · | ·
Cc1cc(O)c(-c2cc(O)c(C)cc2O)cc1O | 44* | -8 | 74* | -8 | 102* | 136* | 37* | 87* | Granule exo CP1=23
Cc1ccccc1N=Nc1c(O)[nH]c2ccccc12 | -12 | 6 | 4 | -26 | -6 | · | · | ·
CCOc1ncccc1C(=O)OCc1cc(=O)oc2c(C)c(C)ccc12 | 2 | · | · | · | -2 | · | · | ·
COc1cc(/C=C2\CC(C(C)(C)C)C/C(=C\c3cc(OC)c(OC)c(OC)c3)C2=O)cc(OC)c1OC (centres undefined) | 12 | 43* | 126* | 97* | 4 | 112* | · | · | UPR XBP1 confirm=41*;Mdm2-MdmX conf=99*;Full FLuc ctr=55*
Oc1ccc2ccccc2c1N=Nc1ccccn1 | 8 | -4 | 48* | 63* | 2 | 37* | · | · | Mdm2-MdmX conf=74*;Full FLuc ctr=28
O=C(c1ccc(S(=O)(=O)N2CCCCCC2)cc1)N1CCCC(C(F)(F)F)C1 (centres undefined) | 1 | 1 | 1 | 9 | -5 | · | · | ·
CCOc1cc(OCC)cc(C(=O)O)c1 | -1 | 1 | -3 | 13 | 1 | · | · | ·
COc1ccc(N2CCN(Cc3cc(=O)oc4cc(-c5ccccc5)c(O)cc34)CC2)cc1 | -1 | 107* | 116* | 89* | 0 | 83* | · | · | UPR XBP1 confirm=78*;Mdm2-MdmX conf=59*;Full FLuc ctr=22
SMILES | ABHD5-PLIN5 inh | XBP1 UPR activ | UPR CHOP act | Mdm2 MdmX PPI | Granule exo inh | UPR CHOP confirm | ABHD5-PLIN5 conf | HNF4 split-luc | others
COc1cc2nc(NC(=O)c3ccc(Cl)cc3)sc(=O)c2cc1OC | 0 | 68* | 47* | 69* | -2 | 50* | · | · | UPR XBP1 confirm=27;Mdm2-MdmX conf=24
COc1ccc(CC(=O)Nc2nc(-c3cccnc3)cs2)cc1 | 2 | -3 | 0 | 10 | 1 | · | · | ·
O=C(CCS(=O)(=O)c1ccccc1)N(CCCN1CCOCC1)c1nc2ccc(F)cc2s1 | -3 | -7 | 57* | 45 | 58* | 21 | · | · | Granule exo CP1=-7
COc1ccc(C(=O)Nc2cccc(-c3csc(C)n3)c2)cc1S(=O)(=O)N1CCCC1 | -4 | 0 | 0 | 36 | 1 | · | · | ·
COc1c(Cl)cc(Cl)cc1C(=O)n1nc(C)cc1C | -1 | -3 | -2 | 10 | 1 | · | · | ·
COc1cccc(C2CC(c3ccccc3Cl)n3nnnc3N2)c1 (centres undefined) | 0 | 3 | -1 | -20 | 1 | · | · | ·
O=C(/C(=N/O)n1cncn1)c1ccccc1Cl | -1 | 0 | 0 | 9 | 4 | · | · | ·
CCc1ccc2c(c1)cc(CN(C(=S)Nc1ccc(Cl)cc1)C1CC1)c1nnnn12 | -5 | -2 | -1 | 23 | -1 | · | · | ·
CN(C)CCCNC(=O)c1ccc(-c2nc(-c3ccc(Cl)cc3)cs2)cc1 | 27* | 82* | 9 | 87* | 39 | · | 22* | 2 | UPR XBP1 confirm=159*;Mdm2-MdmX conf=94*;Full FLuc ctr=28
Cc1ccc(C2=NN(C(=O)CCl)C(c3cccs3)C2)o1 (centres undefined) | 13 | -4 | 41* | 100* | 1 | 30 | · | · | Mdm2-MdmX conf=100*;Full FLuc ctr=51*
